# TCR-CD3 inh = inhibitors of human TCR-CD3 interaction, primary screen, biochemical, fluorescence, TAMRA-labeled TCR probe. T-cell receptor (TCR). 360,000 tested, 0.37% active. inhibition, % at 9.4 µM; in the data active = inhibition above about 19%;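 note: recombinant mutant TCR 2C K166C tagged with TAMRA read by polarization; 0% = receptor in buffer alone and 100% = receptor with positive control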
# DDE Tn7 FP inh = inhibitors of Tn7 peptide binding to fibrin DD(E), primary screen, biochemical, fluorescence polarization, human fibrin, Tn7 probe. 370,000 tested, 0.13% active. Fibrinogen beta chain (Homo sapiens), P02675. inhibition, % at 8.3 µM. FP displacement of FITC-Tn7 peptide from fibrin DD(E); 0% = median of compound wells per plate. AID 720508, 2013;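 active = inhibition above the mean of compounds falling within the control limits plus 3 SD of them, cut at about 14% in these data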;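 note: 0% = plate median of compound wells and 100% = 10 µM Aha-Tn7 peptide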
#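 Test system – human fibrin DD(E) · Times – 10 min preincubation, 3 h with tracer, room temperature · Detection – fluorescence polarization of the labelled Tn7 tracer · Measure – percent inhibition normalized to high-control wells · Benchmarks – high control wells with 10 µM unlabelled Aha-Tn7 peptide (full inhibition) · Repeats – singlicate testing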
# ABHD4 inh = ABHD4 inhibitors, primary screen, biochemical, fluorescence polarization, mouse. (Lyso)-N-acylphosphatidylethanolamine lipase (Mus musculus), Q8VD66. purified mABHD4, FP-Rh probe fluorescence polarization. inhibition, % at 8.92 µM. 370,000 tested, 0.54% active;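 active = inhibition exceeding the mean over every tested compound plus 3 SD, cut at about 30% in these data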;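 note: 0% = plate median of compound wells and 100% = S159A mutant with DMSO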
# Target sequence (Q8VD66 whole entry, looked up): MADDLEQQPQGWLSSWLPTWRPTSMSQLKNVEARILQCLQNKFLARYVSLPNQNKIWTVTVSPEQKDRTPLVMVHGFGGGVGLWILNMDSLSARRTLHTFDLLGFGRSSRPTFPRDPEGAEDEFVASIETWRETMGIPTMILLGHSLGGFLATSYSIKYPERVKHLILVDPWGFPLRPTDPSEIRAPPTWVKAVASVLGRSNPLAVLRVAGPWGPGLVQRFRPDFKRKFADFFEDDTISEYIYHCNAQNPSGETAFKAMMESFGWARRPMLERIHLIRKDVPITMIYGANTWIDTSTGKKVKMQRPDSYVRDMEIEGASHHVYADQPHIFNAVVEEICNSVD
#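 Doses – 8.92 µM, single dose · Material – wild-type mouse ABHD4 protein · Replication – single well per compound (singlicate) · Measure – percent inhibition of probe binding, normalized to plate controls · Schedule – 45 min compound pre-incubation plus 60 min probe step, 25 °C · Detection – fluorescence polarization with parallel and perpendicular emission, 525/598 nm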
# Tn6 DDE FP = inhibitors of Tn6 peptide binding to fibrin DD(E), primary screen, biochemical, fluorescence polarization, human fibrin, Tn6 probe; Fibrin DD(E) TRITC-Tn6 fluorescence polarization displacement; inhibition, % at 8.3 µM; 370,000 tested, 0.21% active; AID 720509, 2013;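 active = inhibition above a per-campaign cutoff: mean of compounds within control limits plus 3 SD, cut at about 15% in these data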;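 note: 0% = median of all compound wells on the plate and 100% = blocking peptide control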
# HTRA1 inh = HTRA1 serine protease inhibitors, primary screen, biochemical, fluorescence polarization, HTS; AID 504803, 2011; inhibition, % at 5.96 µM; Q92743; 340,000 tested, 0.5% active; recombinant HTRA1, FP-rhodamine activity-based probe; in the data active = inhibition above about 36%;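 note: 0% = enzyme with DMSO and 100% = wells lacking enzyme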
# SIAE inh = human SIAE inhibitors, primary screen, biochemical, fluorescence polarization, FP-Rh probe, 1536-well HTS. SIAE FP-Rh probe binding. inhibition, % at 9.66 µM. 370,000 tested, 0.69% active. AID 1053197, 2014;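 active = inhibition above a cutoff: mean of compounds within the control limits plus 3 SD of those, cut at about 17% in these data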;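 note: 0% = plate median of compound wells and 100% = probe without SIAE protein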
# DDE Tn6 FP ctr = DD(E)-Tn6 binding inhibition, counter-screen | shares compounds with Tn6 DDE FP | inhibition, % at 8.3 µM | 680 tested, 2% active | Fibrin DD(E), TRITC-Tn6 fluorescence polarization displacement; 0% = median of compound wells, not DMSO;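 active = inhibition above the mean of test compounds lying between the control limits plus 3 SD of those, cut at about 14% in these data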;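 note: 0% = median of compound wells and 100% = wells with Aha-Tn7 blocking peptide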
# DDE Tn6 confirm = inhibitors of Tn6 peptide binding to fibrin DD(E), confirmation, biochemical, fluorescence polarization, human fibrin, Tn6 probe; 680 tested, 10% active; shares compounds with Tn6 DDE FP; AID 720631, 2013; inhibition, % at 8.3 µM; FP displacement of TRITC-Tn6 peptide from DD(E); 0% = per-plate median of test wells;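 active = inhibition above the mean of compounds lying within the control limits plus 3 SD, cut at about 16% in these data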;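 note: 100% = high control wells holding a competing inhibitor peptide at 10 µM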
# Starred values were filed as active, the others as inactive; . = no result shown. Hits are enriched below; roughly 1.8% of the tested compounds scored in any of these assays.
SMILES,TCR-CD3 inh,DDE Tn7 FP inh,ABHD4 inh,Tn6 DDE FP,HTRA1 inh,SIAE inh,DDE Tn6 FP ctr,DDE Tn6 confirm
NNC(=O)CP(=O)(c1ccccc1)c1ccccc1,6.0,6.6,-2.9,-2.5,4.3,-0.5,.,.
COc1ccc(C(NC(C)=O)c2ccc3cccnc3c2O)c(OC)c1 (stereo not drawn),.,.,.,.,26.8,.,.,.
CCOc1ccc(CSC(=N)N)cc1,0.2,-0.3,-0.4,-3.6,0.6,4.6,.,.
Cc1ccc(/C=C2/SC(=S)N(CCCC(=O)Nc3ccc(O)cc3)C2=O)cc1,-3.7,0.6,-14.0,-2.1,-5.2,5.9,.,.
O=C(c1ccccc1)N1CCC(Oc2cccnc2)CC1,.,3.9,2.2,-0.8,.,-0.4,.,.
COc1cccc(/C=C2/SC(=S)N(CCCC(=O)Nc3ccc(O)cc3)C2=O)c1,-3.3,-0.5,-28.6,-0.5,-10.6,-11.7,.,.
O=C1/C(=C\c2cc([N+](=O)[O-])ccc2O)SC(=S)N1Cc1ccc(Cl)cc1,-36.6,-11.8,-127.1,17.2*,-84.7,-97.9,-23.9,-1.3
Cc1ccc2c(c1)C(CS(=O)(=O)NCC(C)C)NC2 (stereo not drawn),.,-3.1,-0.1,-1.5,.,2.1,.,.
CS(=O)(=O)c1cccc(C(=O)Nc2ccccc2Cc2ccccc2)c1,-2.3,-3.2,-4.1,16.1*,-3.2,3.4,0.3,-3.3
Cc1cc(C)n(CC(O)Cn2c(C)c(C)c3ccccc32)n1 (stereo not drawn),7.0,3.3,1.4,18.6*,-7.5,12.3,-2.2,0.6
Cc1ccccc1NC(=O)N(C)[C@H]1C[C@H]2c3[nH]c4c(-c5ccc6c(c5)OCO6)cccc4c3CCN2C[C@H]1[C@H](C)O,.,3.1,23.7,9.1,.,3.5,.,.
O=C(N/N=C/c1ccco1)c1cccc(N2CCCC2=O)c1,6.1,4.2,12.8,1.1,11.8,0.2,.,.
CCC(C)c1ccccc1NC(=O)CN1CCN(C/C=C/c2ccccc2)CC1 (stereo not drawn),4.2,-3.6,-2.9,15.8*,5.1,6.9,-5.2,-6.1
COc1ccc(CCN2CC(C(=O)OCC(=O)c3c(N)n(CC(C)C)c(=O)n(C)c3=O)CC2=O)cc1OC (stereo not drawn),-2.8,1.3,-9.9,43.8*,6.0,-1.9,4.2,-3.9
O=C(NCc1ccc(Cl)cc1)C1CCCN1C(=O)Nc1ccc(F)cc1 (stereo not drawn),0.7,1.5,-7.8,6.5,2.1,-6.2,.,.
COc1cc(OC)cc(C(=O)N(CN2CCCC2=O)c2ccccc2OC)c1,-1.6,3.9,3.2,15.8*,-4.9,1.4,1.9,2.4
Nn1c(SCC(=O)N2CCOCC2)nnc1-c1cc(-c2ccc(F)cc2)n[nH]1,.,6.0,0.0,15.9*,.,0.3,-6.1,-12.6
COC(=O)C1=C(C)N(C)C(=NCc2ccc(OC)cc2)NC1c1cccc(Cl)c1 (stereo not drawn),0.1,-4.9,-1.4,-2.4,.,-1.4,.,.
Nc1nc(-c2ccccn2)nc(N)c1Cc1ccccc1F,6.6,-4.1,3.4,2.2,25.7,-1.2,.,.
O=C(C(=O)N1CCN(C(=O)c2ccccc2C(F)(F)F)CC1)c1cccc(C(F)(F)F)c1,3.0,0.3,0.1,-1.6,.,-0.7,.,.
c1ccc(-c2nc(-n3ccnc3)nc(-n3ccnc3)n2)cc1,0.0,7.4,10.7,15.4*,-6.8,-5.8,2.2,-2.6
CC1CCN(c2c3c(nc4ncnn24)CCCC3)CC1,.,-4.3,0.9,-0.9,.,-8.4,.,.
COC(=O)C[C@@H]1CC[C@@H]2[C@@H](COc3ccc(NC(=O)Nc4ccc(F)cc4)cc3C(=O)N2C)O1,.,-0.2,2.5,8.3,.,1.5,.,.
Cc1ccc(S(=O)(=O)CCC(=O)OCCOc2cccc(Br)c2)cc1,10.5,-5.3,-0.4,15.4*,-21.4,2.6,6.9,8.2
COc1cccc(C2c3c(ncn(-c4ccccc4)c3=N)Oc3ccc4ccccc4c32)c1OC (stereo not drawn),.,2.8,-0.9,-7.7,.,-0.8,.,.
SMILES,TCR-CD3 inh,DDE Tn7 FP inh,ABHD4 inh,Tn6 DDE FP,HTRA1 inh,SIAE inh,DDE Tn6 FP ctr,DDE Tn6 confirm
COc1cc(NS(=O)(=O)c2ccc(NC(=S)NC(=O)/C=C/c3ccc(F)cc3)cc2)ncn1,-10.1,2.3,-2.8,18.9*,-7.8,-0.8,-5.8,-10.2
COC(=O)[C@H]1C[C@@]2(C#N)c3ccccc3N(C(=O)OC(C)(C)C)[C@H]2N1C(=O)OC(C)(C)C,.,-5.1,2.5,-3.8,.,3.7,.,.
COc1ccc(NC(=O)CC(C)(C)C)c([N+](=O)[O-])c1,0.5,4.5,-3.7,16.2*,0.8,-1.9,5.3,1.5
CNc1ccc(/C=C2\CSc3ccccc3C2=O)cc1[N+](=O)[O-],7.6,-1.7,0.5,19.4*,5.4,-3.7,4.1,4.7
Cc1ccccc1-n1c(C)nnc1SCC(=O)N(C)C1CCS(=O)(=O)C1 (stereo not drawn),-3.2,0.1,1.6,19.4*,-1.2,-3.1,-2.5,-4.9
Nc1sccc1C(=O)c1ccccc1,-2.6,3.0,13.1,15.5*,.,5.6,1.4,-0.5
Cc1ccc(NCC(O)C(O)C(O)CO)cc1C (stereo not drawn),5.1,7.2,3.5,7.7,8.1,-10.8,.,.
O=C(OCc1cc([N+](=O)[O-])cc2c1OCOC2)c1ccccn1,2.1,-3.1,8.1,17.5*,2.3,2.8,-0.4,-3.2
Cc1ccc(S(=O)(=O)N(C)[C@H]2C[C@H]3c4[nH]c5cccc(-c6ccccc6)c5c4CCN3C(=O)[C@H]2[C@H](C)O)cc1,-1.5,-1.6,-1.7,-2.4,.,-4.3,.,.
COc1ccc(OC)c(-c2nnc(SCC(=O)N3CCOCC3)o2)c1,3.6,1.6,-4.3,18.8*,8.7,1.8,6.7,-3.2
Cc1ccc(-c2csc3nc4cc(C(=O)NC5CCC(O)CC5)ccc4c(=O)n23)cc1 (stereo not drawn),3.7,-1.6,6.5,17.3*,-2.2,-12.7,-7.0,-13.7
